Source: paper PMC12272566 (RSC Advances, 2025)

Experiments:
Type in all cases: biochemical
[1] = target: T1, aldose reductase (Rattus norvegicus, UniProt P07943); assay: aldose reductase inhibition assay
[2] = target: T1, aldose reductase; assay: inhibitory kinetic assay on aldose reductase
How it was run: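 Aldose reductase from rat lens tissue. Reactions held NADPH (0.3 mM), phosphate buffer (100 mM, pH 6.2) and lithium sulfate (0.6 mM), with DL-glyceraldehyde substrate at several concentrations, with or without test compound, at 37 °C for 10 min. NADPH decrease was read at 340 nm. Rates were fitted by nonlinear Michaelis–Menten regression with Lineweaver–Burk, Dixon and slope secondary plots to derive Km, Vmax and Ki.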

[3] = target: α-glucosidase (Saccharomyces cerevisiae, UniProt P53341); assay: inhibitory kinetic assay on α-glucosidase
Chain of α-glucosidase (P53341 whole entry): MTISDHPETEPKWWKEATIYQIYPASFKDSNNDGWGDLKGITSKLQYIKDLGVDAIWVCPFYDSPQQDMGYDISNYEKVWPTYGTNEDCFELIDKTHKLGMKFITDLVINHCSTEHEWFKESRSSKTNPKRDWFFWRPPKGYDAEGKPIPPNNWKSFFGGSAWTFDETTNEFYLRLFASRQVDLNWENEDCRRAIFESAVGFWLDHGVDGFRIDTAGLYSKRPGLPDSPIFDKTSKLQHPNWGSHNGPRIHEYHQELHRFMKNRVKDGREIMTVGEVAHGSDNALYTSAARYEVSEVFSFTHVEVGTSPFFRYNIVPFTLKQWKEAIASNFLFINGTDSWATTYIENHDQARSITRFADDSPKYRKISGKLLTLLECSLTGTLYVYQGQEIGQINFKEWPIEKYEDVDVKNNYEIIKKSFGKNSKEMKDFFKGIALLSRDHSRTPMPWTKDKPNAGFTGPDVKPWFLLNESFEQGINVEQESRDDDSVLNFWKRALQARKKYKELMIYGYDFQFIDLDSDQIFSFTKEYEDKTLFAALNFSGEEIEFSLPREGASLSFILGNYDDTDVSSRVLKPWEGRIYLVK

In the case of COc1cc(/C=C/c2ccc(O)cc2)cc(OC)c1 [pterostilbene], the “effect on aldose reductase inhibition (in words)” value ([1]; 0–10 mM tested, data not shown) is reported as “weak effect”.

In the case of COc1cc(O)cc(/C=C/c2ccc(O)cc2)c1 [pinostilbene, 3-methoxy-4′,5-dihydroxy-trans-stilbene], the Ki [2] is reported as 60 ± 4.64 µM, the “inhibition type against aldose reductase” value ([2]; Vmax decreased, Km fixed) is reported as “noncompetitive-type inhibition” and the IC50 [1] is reported as 55.4 ± 4.31 µM. For the same molecule, the Ki [3] was 14.3 ± 1.49 µM and the “inhibition type against α-glucosidase” value ([3]; Vmax decreased, Km fixed) was “noncompetitive-type inhibition”.
